This is an account of results in ChEMBL document CHEMBL2150846, “Optimization of an ether series of mGlu5 positive allosteric modulators: molecular determinants of MPEP-site interaction crossover” (Bioorg Med Chem Lett, 2012).

Active and inactive are the calls of the source. No cut-off for these calls is given here.

The target of data set [1] is T1, Metabotropic glutamate receptor 5 (Rattus norvegicus, UniProt P31424). In words: Positive allosteric modulation of rat mGluR5 expressed in human HEK293 cells assessed as calcium mobilization. The data set is classed as functional, cell-based. Put shortly:
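Calcium mobilization in HEK293 cells expressing rat mGlu5, used to obtain functional EC50. pEC50 is the mean of three independent determinations, with coefficient of variation <0.05.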
In general terms: Calcium assays in cells follow changes in intracellular calcium, usually with a dye or a luminescent sensor.

Data set [2] concerns the target T1, Metabotropic glutamate receptor 5. Put plainly: Displacement of [3H]methoxyPEPy from rat mGluR5 expressed in human HEK293 cells after 1 hr by scintillation counter. Format: cell-based. In general terms: In a radioligand displacement assay an active substance lowers the binding of a labelled ligand.
The target in data set [3] is Metabotropic glutamate receptor 5 (Rattus norvegicus) (UniProt P31424). Put plainly: Displacement of [3H]methoxyPEPy from rat mGluR5 expressed in human HEK293 cells at 10 uM after 1 hr by scintillation counter. The data set is classed as cell-based. Put shortly:
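Single-concentration binding to the MPEP site, read as % displacement of [3H]methoxyPEPy at 10 μM test compound. Values are the average of two determinations.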

The nature of data set [4]: Solubility of the compound in fasted state simulated intestinal fluid. The data set is classed as physicochemical.
For data set [5], the target named is T2, Metabotropic glutamate receptor 5 (Homo sapiens, UniProt P41594). In words: Positive allosteric modulation of human mGluR5 expressed in HEK293 cells assessed as calcium mobilization. Format: functional, cell-based.
Target sequence in this assay (P41594 whole entry): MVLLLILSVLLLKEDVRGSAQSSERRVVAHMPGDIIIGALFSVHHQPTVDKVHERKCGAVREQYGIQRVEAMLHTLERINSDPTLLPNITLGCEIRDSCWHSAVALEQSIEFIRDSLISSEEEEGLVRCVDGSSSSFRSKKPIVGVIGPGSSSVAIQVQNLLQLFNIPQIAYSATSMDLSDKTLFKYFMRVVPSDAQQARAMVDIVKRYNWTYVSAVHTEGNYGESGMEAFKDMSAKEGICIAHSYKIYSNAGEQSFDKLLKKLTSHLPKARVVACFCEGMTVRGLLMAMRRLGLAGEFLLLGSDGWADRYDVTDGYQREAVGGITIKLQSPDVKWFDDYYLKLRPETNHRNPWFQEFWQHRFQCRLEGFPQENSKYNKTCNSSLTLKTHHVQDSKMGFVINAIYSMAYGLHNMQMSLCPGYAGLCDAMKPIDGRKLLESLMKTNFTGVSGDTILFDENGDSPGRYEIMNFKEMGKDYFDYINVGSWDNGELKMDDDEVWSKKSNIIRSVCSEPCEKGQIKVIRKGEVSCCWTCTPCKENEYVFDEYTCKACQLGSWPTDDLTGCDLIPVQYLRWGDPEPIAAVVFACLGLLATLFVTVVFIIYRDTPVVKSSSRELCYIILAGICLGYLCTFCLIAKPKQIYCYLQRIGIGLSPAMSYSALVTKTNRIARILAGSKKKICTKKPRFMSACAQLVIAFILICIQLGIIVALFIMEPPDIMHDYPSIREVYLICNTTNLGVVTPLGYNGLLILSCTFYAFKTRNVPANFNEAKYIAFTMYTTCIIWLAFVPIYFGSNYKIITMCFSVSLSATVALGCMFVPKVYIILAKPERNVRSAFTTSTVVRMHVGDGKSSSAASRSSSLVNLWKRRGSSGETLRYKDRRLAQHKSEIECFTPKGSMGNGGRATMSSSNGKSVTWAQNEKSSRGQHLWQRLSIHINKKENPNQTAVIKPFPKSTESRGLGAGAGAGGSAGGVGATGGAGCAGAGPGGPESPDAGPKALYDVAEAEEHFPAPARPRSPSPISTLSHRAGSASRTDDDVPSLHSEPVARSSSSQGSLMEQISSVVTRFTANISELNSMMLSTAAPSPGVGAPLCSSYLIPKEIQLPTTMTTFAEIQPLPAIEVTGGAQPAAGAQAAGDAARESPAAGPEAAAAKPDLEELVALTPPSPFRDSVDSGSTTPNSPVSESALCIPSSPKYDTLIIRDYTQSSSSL
The target of data set [6] is Metabotropic glutamate receptor 1 (Homo sapiens, UniProt Q13255). Put plainly: Positive allosteric modulation of mGluR1.
Data set [7] concerns the target Metabotropic glutamate receptor 2 (Homo sapiens, UniProt Q14416). Put plainly: Positive allosteric modulation of mGluR2.
The target of data set [8] is Metabotropic glutamate receptor 3 (Homo sapiens, UniProt Q14832). Put plainly: Positive allosteric modulation of mGluR3.
Data set [9] has as its target Metabotropic glutamate receptor 4 (Homo sapiens, UniProt Q14833). Put plainly: Positive allosteric modulation of mGluR4.
Data set [10] concerns the target Metabotropic glutamate receptor 6 (Homo sapiens, UniProt O15303). Put plainly: Positive allosteric modulation of mGluR6.
Data set [11] addresses Metabotropic glutamate receptor 7 (Homo sapiens, UniProt Q14831). Put plainly: Positive allosteric modulation of mGluR7.
For data set [12], the target named is Metabotropic glutamate receptor 8 (Homo sapiens, UniProt O00222). In words: Positive allosteric modulation of mGluR8.
The target of data set [13] is Metabotropic glutamate receptor 5 (Rattus norvegicus) (UniProt P31424). Put plainly: Positive allosteric modulation of rat mGlu5 expressed in human HEK293 cells relative to glutamate. The data set is classed as cell-based.
Chain of Metabotropic glutamate receptor 5 (Rattus norvegicus) (P31424 21-1203 limits assumed): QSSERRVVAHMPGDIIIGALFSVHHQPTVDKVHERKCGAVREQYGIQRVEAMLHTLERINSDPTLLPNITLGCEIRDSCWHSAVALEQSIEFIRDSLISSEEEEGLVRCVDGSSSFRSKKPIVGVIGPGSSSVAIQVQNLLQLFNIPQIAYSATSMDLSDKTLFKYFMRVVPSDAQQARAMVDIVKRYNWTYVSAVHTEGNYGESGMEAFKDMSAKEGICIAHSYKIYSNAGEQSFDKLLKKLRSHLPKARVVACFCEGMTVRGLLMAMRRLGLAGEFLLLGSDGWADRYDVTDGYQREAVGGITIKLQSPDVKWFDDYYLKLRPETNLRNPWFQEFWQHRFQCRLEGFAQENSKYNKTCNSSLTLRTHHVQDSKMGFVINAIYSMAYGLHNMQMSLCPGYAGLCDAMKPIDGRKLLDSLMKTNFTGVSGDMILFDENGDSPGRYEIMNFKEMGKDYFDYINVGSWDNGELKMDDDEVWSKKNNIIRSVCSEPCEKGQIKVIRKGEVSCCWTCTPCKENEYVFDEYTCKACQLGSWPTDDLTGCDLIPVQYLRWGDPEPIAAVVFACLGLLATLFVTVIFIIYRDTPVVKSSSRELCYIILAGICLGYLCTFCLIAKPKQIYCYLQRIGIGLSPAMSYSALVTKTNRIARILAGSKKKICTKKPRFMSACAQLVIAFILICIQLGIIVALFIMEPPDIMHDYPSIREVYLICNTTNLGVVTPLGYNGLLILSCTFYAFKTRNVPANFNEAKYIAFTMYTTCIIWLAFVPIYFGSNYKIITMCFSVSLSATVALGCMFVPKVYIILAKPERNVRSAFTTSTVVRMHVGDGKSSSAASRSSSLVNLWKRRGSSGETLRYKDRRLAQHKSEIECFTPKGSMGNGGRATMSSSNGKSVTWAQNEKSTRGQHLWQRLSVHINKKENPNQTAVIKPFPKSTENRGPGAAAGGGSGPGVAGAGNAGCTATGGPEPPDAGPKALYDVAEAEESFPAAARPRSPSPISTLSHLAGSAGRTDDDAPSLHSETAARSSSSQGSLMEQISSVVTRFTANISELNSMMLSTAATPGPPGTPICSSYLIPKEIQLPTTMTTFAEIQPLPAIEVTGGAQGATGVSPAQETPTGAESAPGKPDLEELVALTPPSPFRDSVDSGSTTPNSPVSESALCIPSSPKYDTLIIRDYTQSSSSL
The target of data set [14] is T2, Metabotropic glutamate receptor 5. In words: Positive allosteric modulation of human mGlu5 expressed in HEK293 cells relative to glutamate. The data set is classed as cell-based.
Target sequence in this assay (P41594 21-1212 limits assumed): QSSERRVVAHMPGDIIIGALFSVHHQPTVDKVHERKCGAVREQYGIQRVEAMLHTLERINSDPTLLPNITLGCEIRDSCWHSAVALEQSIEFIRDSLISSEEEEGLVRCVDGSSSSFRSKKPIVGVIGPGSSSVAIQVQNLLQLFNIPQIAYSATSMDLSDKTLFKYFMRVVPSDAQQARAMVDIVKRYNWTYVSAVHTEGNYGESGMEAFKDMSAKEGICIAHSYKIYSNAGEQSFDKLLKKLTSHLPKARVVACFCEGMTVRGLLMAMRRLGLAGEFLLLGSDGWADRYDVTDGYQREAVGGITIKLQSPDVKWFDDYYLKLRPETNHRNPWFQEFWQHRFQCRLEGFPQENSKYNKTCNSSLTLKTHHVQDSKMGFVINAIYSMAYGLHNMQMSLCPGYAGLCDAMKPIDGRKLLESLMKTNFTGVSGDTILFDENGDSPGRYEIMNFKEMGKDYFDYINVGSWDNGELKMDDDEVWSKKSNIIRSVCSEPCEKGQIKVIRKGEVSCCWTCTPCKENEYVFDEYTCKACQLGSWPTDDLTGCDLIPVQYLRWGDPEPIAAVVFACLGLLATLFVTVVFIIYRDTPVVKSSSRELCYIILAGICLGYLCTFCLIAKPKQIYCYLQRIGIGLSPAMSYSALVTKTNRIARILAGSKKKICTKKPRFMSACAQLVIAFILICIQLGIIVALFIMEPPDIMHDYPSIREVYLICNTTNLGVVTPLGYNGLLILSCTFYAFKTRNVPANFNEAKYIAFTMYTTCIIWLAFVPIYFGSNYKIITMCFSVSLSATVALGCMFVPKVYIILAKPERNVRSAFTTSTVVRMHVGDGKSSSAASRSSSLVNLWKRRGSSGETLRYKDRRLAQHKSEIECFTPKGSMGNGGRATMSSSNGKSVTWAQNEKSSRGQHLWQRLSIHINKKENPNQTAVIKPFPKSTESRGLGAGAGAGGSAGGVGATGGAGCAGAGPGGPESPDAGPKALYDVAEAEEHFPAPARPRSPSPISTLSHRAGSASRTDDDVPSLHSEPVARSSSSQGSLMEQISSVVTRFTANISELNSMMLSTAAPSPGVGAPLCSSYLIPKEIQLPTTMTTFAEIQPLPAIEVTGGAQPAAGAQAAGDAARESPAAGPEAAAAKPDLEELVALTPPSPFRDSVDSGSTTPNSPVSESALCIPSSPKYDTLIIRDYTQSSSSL
Data set [15] deals with Brain. In words: Fraction unbound in rat brain. The data set is classed as ADME, tissue-based.
Data set [16] addresses Metabotropic glutamate receptor 5 (Rattus norvegicus) (UniProt P31424). In words: Positive allosteric modulation of wild type rat mGlu5 expressed in human HEK293 cells assessed as glutamate concentration response curve at 1 uM. The data set is classed as cell-based.
A short description of data set [17]: Terminal half life in rat at 1 mg/kg, iv and 10 mg/kg, po. The data set is classed as ADME, organism-based. The settings on record: in vivo, read-out: beta t1/2 (converted). The method, boiled down:
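Non-crossover rat PK study with 1 mg/kg IV dosing and 10 mg/kg PO dosing in 20% β-CD. Plasma clearance and terminal half-life were determined.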

Data set [18] deals with Rattus norvegicus. Put plainly: Volume of distribution at steady state in rat at 10 mg/kg, po. Format: ADME, organism-based. Set-up: dose 10 mg/kg, route oral. To be noted: in vivo. The method, boiled down: (§1)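 Rats were dosed orally at 10 mg/kg in 20% β-CD. Snapshot drug levels were taken in portal vein, plasma and brain at 0.5, 1.0, 3.0 and 6.0 h. AUC, brain/plasma ratio, Cmax, Tmax and Vss were derived from these levels.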

The next data set has as its system Plasma. In words: AUC in rat plasma at 10 mg/kg, po. Format: ADME, organism-based. Also on record: dose 10 mg/kg, route oral. To be noted: in vivo. Put shortly: as §1
Data set [19] can be described thus: AUC in rat brain at 10 mg/kg, po. Format: ADME, organism-based. Also on record: dose 10 mg/kg, route oral. The method, boiled down: as §1
In data set [20] the test system is Brain. In words: Ratio of AUC in rat brain to AUC in rat plasma at 10 mg/kg, po. The data set is classed as ADME, organism-based. Set-up: dose 10 mg/kg, route oral. The method, boiled down:
as §1

Data set [21] can be described thus: Cmax in rat brain at 10 mg/kg, po. The data set is classed as ADME, organism-based. Set-up: dose 10 mg/kg, route oral. Put shortly: as §1
Data set [22] has as its system Brain. Put plainly: Tmax in rat brain at 10 mg/kg, po. The data set is classed as ADME, organism-based. Set-up: dose 10 mg/kg, route oral. The settings on record: in vivo. Put shortly:
as §1

The test system of data set [23] is Rattus norvegicus. Put plainly: Antipsychotic activity in rat assessed as reversal of amphetamine-induced hyperlocomotion at 100 mg/kg, po. Format: functional, organism-based. Set-up: dose 100 mg/kg. Put shortly:
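Rats given amphetamine to induce hyperlocomotion received the test agent orally at 100 mg/kg in 20% β-CD vehicle. Reversal of locomotor activity was measured.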

Data set [24] can be described thus: Drug uptake in rat brain after 90 mins. Format: ADME, tissue-based. The settings on record: read-out: Drug uptake.
Data set [25] concerns Metabotropic glutamate receptor 5 (Rattus norvegicus), P31424 [P654F]. Put plainly: Positive allosteric modulation of wild type rat mGlu5 receptor P654F mutant expressed in human HEK293 cells assessed as glutamate concentration response curve at 1 uM. The data set is classed as cell-based.
Chain of Metabotropic glutamate receptor 5 (Rattus norvegicus), P31424 [P654F] (P31424 whole entry P654F): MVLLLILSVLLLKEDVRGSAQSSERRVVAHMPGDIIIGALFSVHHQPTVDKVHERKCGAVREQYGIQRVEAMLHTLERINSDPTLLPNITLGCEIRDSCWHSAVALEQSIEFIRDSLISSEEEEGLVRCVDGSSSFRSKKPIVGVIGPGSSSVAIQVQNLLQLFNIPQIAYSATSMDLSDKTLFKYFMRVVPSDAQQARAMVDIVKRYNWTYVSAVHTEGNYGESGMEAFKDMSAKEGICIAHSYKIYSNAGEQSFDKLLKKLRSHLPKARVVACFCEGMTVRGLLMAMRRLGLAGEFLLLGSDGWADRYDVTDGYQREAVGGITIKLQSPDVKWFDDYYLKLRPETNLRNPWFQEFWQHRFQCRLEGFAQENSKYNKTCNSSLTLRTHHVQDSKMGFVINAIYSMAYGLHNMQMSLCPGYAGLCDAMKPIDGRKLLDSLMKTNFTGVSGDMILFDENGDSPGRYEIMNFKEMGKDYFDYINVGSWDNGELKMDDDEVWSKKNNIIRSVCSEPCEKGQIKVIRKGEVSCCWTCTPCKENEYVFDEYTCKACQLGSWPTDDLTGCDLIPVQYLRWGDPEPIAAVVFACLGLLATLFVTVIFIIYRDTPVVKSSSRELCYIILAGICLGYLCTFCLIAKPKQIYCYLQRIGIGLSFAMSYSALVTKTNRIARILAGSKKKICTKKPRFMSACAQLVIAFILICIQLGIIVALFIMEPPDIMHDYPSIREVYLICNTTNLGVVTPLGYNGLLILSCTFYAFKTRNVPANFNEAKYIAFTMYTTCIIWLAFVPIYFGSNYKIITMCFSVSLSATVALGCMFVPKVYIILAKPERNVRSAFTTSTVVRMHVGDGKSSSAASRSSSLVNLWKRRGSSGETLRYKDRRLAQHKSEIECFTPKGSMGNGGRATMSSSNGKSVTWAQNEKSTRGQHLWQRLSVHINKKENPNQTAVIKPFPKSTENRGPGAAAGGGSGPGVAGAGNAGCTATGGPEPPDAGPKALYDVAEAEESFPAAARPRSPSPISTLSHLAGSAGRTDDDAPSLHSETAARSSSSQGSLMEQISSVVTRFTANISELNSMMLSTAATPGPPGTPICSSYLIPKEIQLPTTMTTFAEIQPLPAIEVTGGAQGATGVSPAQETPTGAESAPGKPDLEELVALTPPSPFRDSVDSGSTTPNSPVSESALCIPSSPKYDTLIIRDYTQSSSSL
For data set [26], the system named is Metabotropic glutamate receptor 5 (Rattus norvegicus), P31424 [T780A]. In words: Positive allosteric modulation of wild type rat mGlu5 receptor T780A mutant expressed in human HEK293 cells assessed as glutamate concentration response curve at 1 uM. The data set is classed as cell-based.
Chain of Metabotropic glutamate receptor 5 (Rattus norvegicus), P31424 [T780A] (P31424 whole entry T780A): as the sequence (P31424 whole entry P654F) above, with F654P, T780A counted along it
Data set [27] relates to Metabotropic glutamate receptor 5 (Rattus norvegicus), P31424 [A809V]. Put plainly: Positive allosteric modulation of wild type rat mGlu5 receptor A809V mutant expressed in human HEK293 cells assessed as glutamate concentration response curve at 1 uM. The data set is classed as cell-based.
Chain of Metabotropic glutamate receptor 5 (Rattus norvegicus), P31424 [A809V] (P31424 whole entry A809V): as the sequence (P31424 whole entry P654F) above, with F654P, A809V counted along it
The nature of data set [28]: Plasma protein binding in rat plasma.
A short description of data set [29]: Plasma protein binding in human plasma.

T1 sequence (P31424 whole entry): as the sequence (P31424 whole entry P654F) above, with F654P counted along it

As to `O=C(NC1CCC1)c1ccc(C#Cc2cccc(F)c2)nc1`, the EC50 in data set [1] (read-out: EC50) turned out to be 16 nM. Also, the inhibition constant Ki (commonly a measure of affinity in units of concentration, obtained from inhibition or displacement) in data set [2] was 195 nM.
Take `CCCCCOc1ccc(C(=O)NC2CCCCC2)cn1`: the EC50 in data set [1] (read-out: EC50) was 449 nM.
The same measure, in the same setting: in the case of `C[C@H](NC(=O)c1ccc(OCc2cccc(F)c2)nc1)C1CCCCC1` it was 167 nM; in that of `O=C(NC1CCOCC1)c1ccc(OCc2ccccc2)nc1`, 3810 nM.
For `CCCCOc1ccc(C(=O)Nc2ccc(F)cc2F)cc1`, the EC50 in data set [1] (hek293, read-out: EC50) was 33 nM. The inhibitory constant (Ki) in data set [2] was above 100000 nM.
`O=C(NC1CCOCC1)c1ccc(OCc2cccc(F)c2)nc1`: the EC50 in [1] (read-out: pEC50 (converted)) was 1620 nM.
With `CCCCOc1ccc(C(=O)Nc2ccc(F)cc2F)cn1`, in data set [1] (read-out: EC50), the EC50 came out at 725 nM. Besides, the Activity in [3] amounted to 5%.
In the same order, the values of `CCCCOc1ccc(C(=O)NC2CCCCC2)cn1` are 2490 nM and 27%.
Consider `C[C@@H](NC(=O)c1ccc(OCc2cccc(F)c2)nc1)C1CCCCC1`, for which the EC50 in data set [1] (read-out: EC50) was determined as 15 nM.
Turning to `O=C(NC1CCC1)c1ccc(OCc2cccc(F)c2)nc1`, in data set [1] (read-out: EC50), the EC50 turned out to be 300 nM.
For `O=C(NC1COC1)c1ccc(OCc2cccc(F)c2)nc1`, the EC50 result in data set [1] (hek293) is “Not Active”.
Turning to `CC(C)(C)NC(=O)c1ccc(OCc2cccc(F)c2)nc1`, the EC50 in [1] (read-out: EC50) is 136 nM.
In the case of `CCCOc1ccc(C(=O)NC2CCCCC2)cn1`, in data set [1] (hek293), the EC50 entry was “Not Active”.
Take `O=C(NC1CCCCC1)c1ccc(OCc2ccc(F)cc2)nc1`: the EC50 in [1] (read-out: EC50) turned out to be 251 nM.
`CCCC(C)Oc1ccc(C(=O)NC2CCCCC2)cn1` (stereo unspecified): in data set [1] (hek293), the EC50 entry was “Not Active”.
With `C[C@@H](NC(=O)c1ccc(OCc2cccc(F)c2)nc1)C(C)(C)C`, the solubility (usually the dissolved amount per volume that the medium holds) in data set [4] was below 20 µg/mL. The Ki in [2] stood at 153 nM. The EC50 in [5] was 70 nM; in data set [6], above 10 µM; in [7] it was above 10 µM; in [8], above 10 µM; in data set [9], above 10 µM; in [10], above 10 µM. In addition, the EC50 in [11] and in data set [12] was above 10 µM each time. The maximal effect (Emax) (as a rule, the size of the effect at its maximum, as opposed to the concentration needed) in data set [13] was determined as 83%; in data set [14], 86%. Besides, the fold change (FC) in data set [13] is 8.2; in data set [14], 10; in [16], 5. Also, the Fu in the data set on Brain [15] came to 1%. The half-life in [17] is 300 min. This compound displayed a Vdss in the data set with Rattus norvegicus [18] of 2.3 L/kg. For the same compound, the AUC – broadly, concentration integrated over time – with Plasma was 23 µM·h; in [19], 1.2 µM·h. Besides, the “Ratio AUC” value in the data set with Brain [20] is recorded as 0.05. In addition, the Cmax (in general, the highest concentration seen after dosing) in data set [21] is 435 nM. For the same compound, the Tmax (as a rule, the time at which the peak concentration occurs) with Brain [22] amounted to 30 min. For the same compound, in the data set with Rattus norvegicus [23], the result was Active. The concentration at 1.5 h in data set [24] is 7.4 µM. The outcome in data set [25], in [26] and in data set [27] was inactive. For the same compound, the PPB in [28] and in [29] was at least 0.99 throughout.
As to `CCCCOc1ccc(C(=O)NC2CCCCC2)cc1`, the EC50 in data set [1] (read-out: EC50) was found to be 607 nM. In data set [3], the Activity was determined as 12%.
Turning to `O=C(N[C@@H](C1CC1)C(F)(F)F)c1ccc(OCc2cccc(F)c2)nc1`, the EC50 in data set [1] (read-out: EC50) is 83 nM; in [1] (read-out: pEC50 (converted)), 85.1 nM.
On to `CCCCOc1ccc(C(=O)Nc2ccc(F)cn2)cn1`, for which the EC50 in data set [1] (read-out: EC50) amounted to 1900 nM. The same compound had an Activity in data set [3] of 9.5%.
Turning to `CCCCOc1ccc(C(=O)Nc2ncc(F)cc2F)cc1`, in data set [1] (read-out: EC50), the EC50 was above 10000 nM. Besides, the Activity in data set [3] stood at 0%.
Consider `C[C@@H](NC(=O)c1ccc(OCc2cccc(F)c2)cc1)C(C)(C)C`, for which the EC50 in data set [5] is 180 nM. In data set [14], this compound showed an Emax of 70%.
As to `CCCCOc1ccc(C(=O)N(C)c2ccc(F)cc2F)cc1`, in [1] (hek293), the EC50 result is on record as “Not Active”.
For the compound `O=C(NC1CCC1)c1ccc(OCc2ccccc2)nc1`, the EC50 in data set [1] (read-out: EC50) is 297 nM.
On to `O=C(NC1CCCCC1)c1ccc(OCC2CCCC2)nc1`, for which the EC50 in data set [1] (read-out: EC50) is 446 nM. For the same compound, the Activity in data set [3] was determined as 0%.
In the case of `CCCCOc1ccc(C(=O)NC2CCC2)cc1`, the EC50 in data set [1] (read-out: EC50) was found to be 5170 nM. The same compound showed an Activity in data set [3] of 6.5%.
Turning to `O=C(NC1CCCCC1)c1ccc(OCC2CC2)nc1`, the EC50 entry in data set [1] (hek293) is recorded as “Not Active”.
In the case of `CCC(C)COc1ccc(C(=O)NC2CCCCC2)cn1` (racemic), in data set [1] (read-out: EC50), the EC50 was 1080 nM.
Same read-out and setting: in the case of `CC(C)CCOc1ccc(C(=O)NC2CCCCC2)cn1` it was 1140 nM.
On to `O=C(NC1CCCCC1)c1ccc(OCc2ccccc2)nc1`, for which, in data set [1] (read-out: EC50), the EC50 was found to be 34 nM. Further, the Activity in data set [3] was determined as 21%.
Take `O=C(NC1CCCCC1)c1ccc(OCc2cccc(F)c2)nc1`: in data set [1] (read-out: EC50), the EC50 was 29 nM.
